What was measured:
PC-3 [1] = assay: Cell cycle arrest in human PC3 cells assessed as accumulation at G2/M phase at 10 uM after 16 hrs by propidium iodide staining-based flow cytometry (reference value: 32.3%); assay type: functional
PC-3 [2] = assay: Induction of apoptosis in human PC3 cells assessed as viable cells at 10 uM after 16 hrs by F2N12S and CYTOX AADvanced double staining-based flow cytometric analysis (reference value: 95%); assay type: functional; conditions: PC-3, 16 h, read-out: Activity
PC-3 [3] = assay: Induction of apoptosis in human PC3 cells assessed as apoptotic cells at 30 uM after 16 hrs by F2N12S and CYTOX AADvanced double staining-based flow cytometric analysis (reference value: 2 to 3%); assay type: functional
PC-3 [4] = assay: Induction of apoptosis in human PC3 cells assessed as apoptotic cells at 50 uM after 16 hrs by F2N12S and CYTOX AADvanced double staining-based flow cytometric analysis (reference value: 2 to 3%); assay type: functional
PC-3 [5] = assay: Antiproliferative activity against human PC3 cells after 3 days by WST-1 assay; assay type: functional, cell-based; conditions: PC-3, 72 h
Summary of the method: (§1)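 Cells from ATCC; PC-3 and LNCaP grown in RPMI-1640 and DU145 in EMEM, each with 10% FBS and 1% penicillin/streptomycin, 37 °C, 5% CO2. Seeded 3,200 cells/well and exposed for 3 days to at least five doses, with DMSO as vehicle control. WST-1 reagent added for 3 h at 37 °C, absorbance read at 430 nm. IC50 taken from a linear inhibition plot; mean ± SD of three independent experiments.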

PC-3 [6] = assay: Induction of apoptosis in human PC3 cells assessed as necrotic cells at 50 uM after 16 hrs by F2N12S and CYTOX AADvanced double staining-based flow cytometric analysis (reference value: 2 to 3%); assay type: functional
PC-3 [7] = assay: Induction of apoptosis in human PC3 cells assessed as apoptotic cells at 100 uM after 16 hrs by F2N12S and CYTOX AADvanced double staining-based flow cytometric analysis (reference value: 2 to 3%); assay type: functional
PC-3 [8] = assay: Cell cycle arrest in human PC3 cells assessed as accumulation at S phase at 20 uM after 16 hrs by propidium iodide staining-based flow cytometry (reference value: 9.9%); assay type: functional
PC-3 [9] = assay: Induction of apoptosis in human PC3 cells assessed as apoptotic cells at 5 uM after 16 hrs by F2N12S and CYTOX AADvanced double staining-based flow cytometric analysis (reference value: 2 to 3%); assay type: functional
PC-3 [10] = assay: Induction of apoptosis in human PC3 cells assessed as viable cells at 50 uM after 16 hrs by F2N12S and CYTOX AADvanced double staining-based flow cytometric analysis (reference value: 95%); assay type: functional; conditions: PC-3, 16 h, read-out: Activity
PC-3 [11] = assay: Cell cycle arrest in human PC3 cells assessed as accumulation at S phase at 10 uM after 24 hrs by propidium iodide staining-based flow cytometry (reference value: 8.0%); assay type: functional
PC-3 [12] = assay: Induction of apoptosis in human PC3 cells assessed as viable cells at 100 uM after 16 hrs by F2N12S and CYTOX AADvanced double staining-based flow cytometric analysis (reference value: 95%); assay type: functional; conditions: PC-3, 16 h, read-out: Activity
PC-3 [13] = assay: Induction of apoptosis in human PC3 cells assessed as necrotic cells at 10 uM after 16 hrs by F2N12S and CYTOX AADvanced double staining-based flow cytometric analysis (reference value: 2 to 3%); assay type: functional
PC-3 [14] = assay: Cell cycle arrest in human PC3 cells assessed as accumulation at G0/G1 phase at 20 uM after 16 hrs by propidium iodide staining-based flow cytometry (reference value: 34.1%); assay type: functional
PC-3 [15] = assay: Cell cycle arrest in human PC3 cells assessed as accumulation at G0/G1 phase at 10 uM after 24 hrs by propidium iodide staining-based flow cytometry (reference value: 37.5%); assay type: functional
PC-3 [16] = assay: Induction of apoptosis in human PC3 cells assessed as necrotic cells at 30 uM after 16 hrs by F2N12S and CYTOX AADvanced double staining-based flow cytometric analysis (reference value: 2 to 3%); assay type: functional
PC-3 [17] = assay: Cell cycle arrest in human PC3 cells assessed as accumulation at G0/G1 phase at 20 uM after 24 hrs by propidium iodide staining-based flow cytometry (reference value: 37.5%); assay type: functional
PC-3 [18] = assay: Induction of apoptosis in human PC3 cells assessed as necrotic cells at 5 uM after 16 hrs by F2N12S and CYTOX AADvanced double staining-based flow cytometric analysis (reference value: 2 to 3%); assay type: functional
PC-3 [19] = assay: Induction of apoptosis in human PC3 cells assessed as necrotic cells at 100 uM after 16 hrs by F2N12S and CYTOX AADvanced double staining-based flow cytometric analysis (reference value: 2 to 3%); assay type: functional
PC-3 [20] = assay: Induction of apoptosis in human PC3 cells assessed as necrotic cells at 20 uM after 16 hrs by F2N12S and CYTOX AADvanced double staining-based flow cytometric analysis (reference value: 2 to 3%); assay type: functional
LNCaP = assay: Antiproliferative activity against human LNCAP cells after 3 days by WST-1 assay; assay type: functional, cell-based; conditions: 72 h; summary of the method: as §1
PC-3 [21] = assay: Cell cycle arrest in human PC3 cells assessed as accumulation at G0/G1 phase at 10 uM after 16 hrs by propidium iodide staining-based flow cytometry (reference value: 34.1%); assay type: functional
PC-3 [22] = assay: Induction of apoptosis in human PC3 cells assessed as viable cells at 20 uM after 16 hrs by F2N12S and CYTOX AADvanced double staining-based flow cytometric analysis (reference value: 95%); assay type: functional; conditions: PC-3, 16 h, read-out: Activity
DU-145 = assay: Antiproliferative activity against human DU145 cells after 3 days by WST-1 assay; assay type: functional, cell-based; conditions: DU-145, 72 h; summary of the method: as §1
PC-3 [23] = assay: Induction of apoptosis in human PC3 cells assessed as viable cells at 1 uM after 16 hrs by F2N12S and CYTOX AADvanced double staining-based flow cytometric analysis (reference value: 95%); assay type: functional; conditions: PC-3, 16 h, read-out: Activity
PC-3 [24] = assay: Induction of apoptosis in human PC3 cells assessed as necrotic cells at 1 uM after 16 hrs by F2N12S and CYTOX AADvanced double staining-based flow cytometric analysis (reference value: 2 to 3%); assay type: functional
PC-3 [25] = assay: Cell cycle arrest in human PC3 cells assessed as accumulation at S phase at 10 uM after 16 hrs by propidium iodide staining-based flow cytometry (reference value: 9.9%); assay type: functional
PC-3 [26] = assay: Induction of apoptosis in human PC3 cells assessed as apoptotic cells after 16 hrs by F2N12S and CYTOX AADvanced double staining-based flow cytometric analysis; assay type: functional, cell-based
PC-3 [27] = assay: Cell cycle arrest in human PC3 cells assessed as accumulation at G2/M phase at 20 uM after 16 hrs by propidium iodide staining-based flow cytometry (reference value: 32.3%); assay type: functional
PC-3 [28] = assay: Induction of apoptosis in human PC3 cells assessed as apoptotic cells at 10 uM after 16 hrs by F2N12S and CYTOX AADvanced double staining-based flow cytometric analysis (reference value: 2 to 3%); assay type: functional
PC-3 [29] = assay: Induction of apoptosis in human PC3 cells assessed as viable cells at 30 uM after 16 hrs by F2N12S and CYTOX AADvanced double staining-based flow cytometric analysis (reference value: 95%); assay type: functional; conditions: PC-3, 16 h, read-out: Activity
PC-3 [30] = assay: Cell cycle arrest in human PC3 cells assessed as accumulation at G2/M phase at 10 uM after 24 hrs by propidium iodide staining-based flow cytometry (reference value: 27.8%); assay type: functional
PC-3 [31] = assay: Cell cycle arrest in human PC3 cells assessed as accumulation at G2/M phase at 20 uM after 24 hrs by propidium iodide staining-based flow cytometry (reference value: 27.8%); assay type: functional
PC-3 [32] = assay: Induction of apoptosis in human PC3 cells assessed as apoptotic cells at 1 uM after 16 hrs by F2N12S and CYTOX AADvanced double staining-based flow cytometric analysis (reference value: 2 to 3%); assay type: functional
PWR-1E = assay: Antiproliferative activity against human PWR-1E cells after 3 days by WST-1 assay; assay type: cell-based; conditions: 72 h
Summary of the method: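 PWR-1E benign prostate epithelial cells grown in keratinocyte serum-free medium with bovine pituitary extract and recombinant human EGF. Seeded 3,200 cells/well and treated for 3 days at 37 °C, with DMSO as vehicle control. WST-1 reagent added for 3 h, absorbance read at 430 nm. IC50 from a linear inhibition plot over at least five doses; mean ± SD, n = 3.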

PC-3 [33] = assay: Induction of apoptosis in human PC3 cells assessed as apoptotic cells at 20 uM after 16 hrs by F2N12S and CYTOX AADvanced double staining-based flow cytometric analysis (reference value: 2 to 3%); assay type: functional
PC-3 [34] = assay: Induction of apoptosis in human PC3 cells assessed as viable cells at 5 uM after 16 hrs by F2N12S and CYTOX AADvanced double staining-based flow cytometric analysis (reference value: 95%); assay type: functional; conditions: PC-3, 16 h, read-out: Activity
PC-3 [35] = assay: Cell cycle arrest in human PC3 cells assessed as accumulation at S phase at 20 uM after 24 hrs by propidium iodide staining-based flow cytometry (reference value: 8.0%); assay type: functional
[36] = Cmax in C57BL/6J mouse prostate at 240 mg/kg, po administered as single dose measured after 6 hrs post administration; assay type: ADME, organism-based, Prostate gland; set-up: dose 240 mg/kg, route oral

Row | SMILES | Activity (PC-3 [1]) [%] | viability at 10 µM (PC-3 [2]) [%] | Activity (PC-3 [3]) [%] | Activity (PC-3 [4]) [%] | IC50 (PC-3 [5]) [µM] | Activity (PC-3 [6]) [%] | Activity (PC-3 [7]) [%] | Activity (PC-3 [8]) [%] | Activity (PC-3 [9]) [%] | viability at 50 µM (PC-3 [10]) [%] | Activity (PC-3 [11]) [%] | viability at 100 µM (PC-3 [12]) [%] | Activity (PC-3 [13]) [%] | Activity (PC-3 [14]) [%] | Activity (PC-3 [15]) [%] | Activity (PC-3 [16]) [%] | Activity (PC-3 [17]) [%] | Activity (PC-3 [18]) [%] | Activity (PC-3 [19]) [%] | Activity (PC-3 [20]) [%] | also measured
1 | CCCCCN(CCCCC)CCCOc1c(-c2cc(OC)c(OC)c(OC)c2)oc2ccccc2c1=O | 28.6 | 3 | 92 | 65 | 5.8 | 35 | 27 | 6.5 | 51 | 0 | 3.7 | 0 | 4 | 40.8 | 52.6 | 8 | 59.8 | 3 | 72 | 6 | IC50 (LNCaP): 5.1 µM; Activity (PC-3 [21]): 51.3%; viability at 20 µM (PC-3 [22]): 0%; IC50 (DU-145): 12.3 µM; viability at 1 µM (PC-3 [23]): 87%; Activity (PC-3 [24]): 2%; Activity (PC-3 [25]): 4.5%; Activity (PC-3 [26]): Dose-dependent effect; Activity (PC-3 [27]): 34.8%; Activity (PC-3 [28]): 93%; viability at 30 µM (PC-3 [29]): 0%; Activity (PC-3 [30]): 25.4%; Activity (PC-3 [31]): 26.4%; Activity (PC-3 [32]): 10%; IC50 (PWR-1E): 14.8 µM; Activity (PC-3 [33]): 94%; viability at 5 µM (PC-3 [34]): 46%; Activity (PC-3 [35]): 1.9%
2 | CCOc1c(-c2cc(OC)c(OC)c(OC)c2)oc2ccccc2c1=O | 22.2 | 95 | 3 | 5 | 0.9 | 5 | 6 | 4.6 | 3 | 92 | 18.7 | 91 | 3 | 59 | 40.8 | 3 | 48.6 | 3 | 6 | 5 | IC50 (LNCaP): 5.4 µM; Activity (PC-3 [21]): 55.7%; viability at 20 µM (PC-3 [22]): 93%; IC50 (DU-145): 6.2 µM; viability at 1 µM (PC-3 [23]): 94%; Activity (PC-3 [24]): 3%; Activity (PC-3 [25]): 7.7%; Activity (PC-3 [27]): 24.5%; Activity (PC-3 [28]): 3%; viability at 30 µM (PC-3 [29]): 94%; Activity (PC-3 [30]): 19.3%; Activity (PC-3 [31]): 17.9%; Activity (PC-3 [32]): 3%; IC50 (PWR-1E): 8.05 µM; Activity (PC-3 [33]): 5%; viability at 5 µM (PC-3 [34]): 95%; Activity (PC-3 [35]): 11.8%
3 | COc1cc(-c2oc3ccccc3c(=O)c2O)cc(OC)c1OC | 33 | 66 | 54 | 61 | 32.1 | 2 | 73 | 11.7 | 11 | 45 | 6 | 24 | 2 | 33.3 | 34.6 | 2 | 33.8 | 2 | 3 | 3 | Cmax [36]: 18.4 nM; IC50 (LNCaP): 14.7 µM; Activity (PC-3 [21]): 31.2%; viability at 20 µM (PC-3 [22]): 47%; IC50 (DU-145): 27.2 µM; viability at 1 µM (PC-3 [23]): 90%; Activity (PC-3 [24]): 2%; Activity (PC-3 [25]): 12.3%; Activity (PC-3 [26]): Dose-dependent effect; Activity (PC-3 [27]): 26.6%; Activity (PC-3 [28]): 39%; viability at 30 µM (PC-3 [29]): 43%; Activity (PC-3 [30]): 33.3%; Activity (PC-3 [31]): 31.2%; Activity (PC-3 [32]): 6%; IC50 (PWR-1E): > 50 µM; Activity (PC-3 [33]): 50%; viability at 5 µM (PC-3 [34]): 81%; Activity (PC-3 [35]): 6%
